From ChEMBL document CHEMBL1127818, “Identification of L-tryptophan derivatives with potent and selective antagonist activity at the NK1 receptor” (J Med Chem, 1994) come the findings set out here.

Where only a bound is given, the exact number is not on record here.

One may read the IC50 as the concentration needed to halve the response being measured. A lower IC50 goes with higher potency.

The target of test [1] is T1, Substance-K receptor (Homo sapiens, UniProt P21452).
T1 sequence (P21452 whole entry): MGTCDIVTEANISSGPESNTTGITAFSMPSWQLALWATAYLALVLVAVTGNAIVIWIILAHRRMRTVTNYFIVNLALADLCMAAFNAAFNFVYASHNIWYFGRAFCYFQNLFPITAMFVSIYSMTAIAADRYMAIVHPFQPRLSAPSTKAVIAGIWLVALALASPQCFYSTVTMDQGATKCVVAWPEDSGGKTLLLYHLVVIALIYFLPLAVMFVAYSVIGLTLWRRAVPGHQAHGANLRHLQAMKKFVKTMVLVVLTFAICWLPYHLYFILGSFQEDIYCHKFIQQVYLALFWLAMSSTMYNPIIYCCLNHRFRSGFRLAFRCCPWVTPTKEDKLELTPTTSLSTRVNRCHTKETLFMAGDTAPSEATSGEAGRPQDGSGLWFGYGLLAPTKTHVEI
The experiment in a line: Binding affinity to the NK2 receptor assayed by displacement of [125I]-Neurokinin A. The essentials:
(§1)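 Cloned human NK2 or NK3 receptors stably expressed in CHO cells. Radioligand displacement with [125I]neurokinin A for NK2 and [125I]Bolton-Hunter labeled eledoisin for NK3; IC50 reported.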
On the technique in general: In a radioligand displacement assay an active substance lowers the binding of a labelled ligand.

For test [2], the target named is T2, Neuromedin-K receptor (Homo sapiens, UniProt P29371).
T2 sequence (P29371 whole entry): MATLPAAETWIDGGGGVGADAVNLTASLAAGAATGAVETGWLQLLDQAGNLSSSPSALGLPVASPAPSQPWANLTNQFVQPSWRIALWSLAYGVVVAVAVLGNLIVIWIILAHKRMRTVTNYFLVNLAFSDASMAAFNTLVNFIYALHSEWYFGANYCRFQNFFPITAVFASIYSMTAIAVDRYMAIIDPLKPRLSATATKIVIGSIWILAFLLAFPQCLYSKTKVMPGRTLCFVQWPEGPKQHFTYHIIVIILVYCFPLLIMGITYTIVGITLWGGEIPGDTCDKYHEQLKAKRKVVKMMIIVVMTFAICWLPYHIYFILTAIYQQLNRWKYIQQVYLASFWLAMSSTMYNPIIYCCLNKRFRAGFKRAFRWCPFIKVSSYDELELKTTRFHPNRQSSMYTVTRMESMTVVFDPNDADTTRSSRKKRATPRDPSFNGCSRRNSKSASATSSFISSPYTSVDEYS
The experiment in a line: Affinity to NK3 receptors assayed by displacement of [125I]-Bolton-Hunter labeled eledoisin radioligand. The essentials: as §1

For test [3], the species on record is Cavia porcellus. Briefly: Inhibitory dose against substance P induced extravasation in the guinea pig. Conditions: read-out: ID50.
Test [4] is filed under the species Cavia porcellus. The experiment in a line: animal or person. Conditions: po, read-out: Inhibition.
In test [5] the target is Substance-P receptor (Homo sapiens, UniProt P25103). The experiment in a line: Binding affinity towards cloned neurokinin 1 receptor, based on the displacement of [125I]-labeled substance P.
Chain of Substance-P receptor (P25103 whole entry): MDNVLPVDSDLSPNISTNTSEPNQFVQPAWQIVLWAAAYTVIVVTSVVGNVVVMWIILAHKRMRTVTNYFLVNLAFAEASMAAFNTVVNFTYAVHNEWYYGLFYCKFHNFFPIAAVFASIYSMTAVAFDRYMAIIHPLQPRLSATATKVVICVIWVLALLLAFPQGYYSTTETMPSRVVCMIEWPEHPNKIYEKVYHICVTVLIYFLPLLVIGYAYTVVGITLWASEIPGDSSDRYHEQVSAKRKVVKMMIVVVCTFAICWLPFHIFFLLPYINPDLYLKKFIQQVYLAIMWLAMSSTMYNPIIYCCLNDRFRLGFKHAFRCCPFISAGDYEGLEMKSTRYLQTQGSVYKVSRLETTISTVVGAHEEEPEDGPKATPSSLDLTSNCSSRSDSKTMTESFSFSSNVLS

`CC(=O)N[C@@H](Cc1c[nH]c2ccccc12)C(=O)OCc1cc(C)cc(C)c1` [L-708568]: the IC50 in test [1] and in test [2] was greater than 5 µM throughout.

In the case of `CC(=O)N[C@@H](Cc1c[nH]c2ccccc12)C(=O)OCc1cc(C(F)(F)F)cc(C(F)(F)F)c1` [L-732138], the IC50 in test [1] and in test [2] was greater than 5 µM in each case. In test [3], the ED50 came to 8 mg/kg. Moreover, the inhibition in vivo at 30 mg/kg in test [4] is 22%.

Regarding `O=C(N[C@@H](Cc1c[nH]c2ccccc12)C(=O)OCc1cc(C(F)(F)F)cc(C(F)(F)F)c1)c1ccccc1`, the 50% inhibitory concentration (IC50) in test [5] is 0.0027 µM; in test [1], greater than 5 µM; in test [2], greater than 5 µM.

Take `O=C(N[C@@H](Cc1c[nH]c2ccccc12)C(=O)OCc1ccc(Cl)cc1)c1ccccc1`: the concentration for half-maximal inhibition (IC50) was 0.243 µM in test [5], greater than 5 µM in test [1] and greater than 5 µM in test [2].

As for `O=C(N[C@@H](Cc1c[nH]c2ccccc12)C(=O)OCc1ccccc1C(F)(F)F)c1ccccc1`, the IC50 in test [5] is 0.183 µM; in test [1], greater than 5 µM; in test [2], greater than 5 µM.

Take `CC(=O)N[C@@H](Cc1ccc(Cl)c(Cl)c1)C(=O)OCc1cc(C)cc(C)c1` (racemic): the IC50 in test [5] was 0.03 µM; in test [1], greater than 5 µM; in test [2], greater than 5 µM.

`CCN[C@@H](Cc1c[nH]c2ccccc12)C(=O)OCc1ccccc1`: the IC50 in test [1] and in test [2] was greater than 5 µM throughout.

As for `CC(=O)N[C@@H](Cc1csc2ccccc12)C(=O)OCc1cc(C(F)(F)F)cc(C(F)(F)F)c1` (racemic) [L-709400], the concentration for half-maximal inhibition (IC50) in test [5] is 0.008 µM; in test [1], greater than 5 µM; in test [2] it was greater than 5 µM.

Turning to `COc1ccc(COC(=O)[C@H](Cc2c[nH]c3ccccc23)NC(=O)c2ccccc2)cc1`, the IC50 is 5.5 µM in test [5], greater than 5 µM in test [1] and greater than 5 µM in test [2].

As for `Cc1cc(C)cc(COC(=O)[C@H](Cc2c[nH]c3ccccc23)NC(=O)c2ccccc2)c1`, the IC50 in test [5] is 0.022 µM; in test [1], greater than 5 µM; in test [2] it was greater than 5 µM.

Take `Cc1cc(C)cc(COC(=O)[C@H](Cc2c[nH]c3ccccc23)[N+](C)(C)C)c1`: the concentration for half-maximal inhibition (IC50) in test [1] and in test [2] was greater than 5 µM in each case.

Turning to `CC(=O)N[C@@H](Cc1n[nH]c2ccccc12)C(=O)OCc1cc(C(F)(F)F)cc(C(F)(F)F)c1` (racemic), the results for the IC50 in test [5], in test [1] and in test [2] were 0.197 µM, greater than 5 µM and greater than 5 µM, respectively.

Turning to `N[C@@H](Cc1c[nH]c2ccccc12)C(=O)OCc1ccccc1`, the half-inhibitory concentration (IC50) in test [1] and in test [2] was greater than 5 µM throughout.

`CNC(=O)N[C@@H](Cc1c[nH]c2ccccc12)C(=O)OCc1cc(C)cc(C)c1`: the IC50 in test [5] was 0.103 µM; in test [1], greater than 5 µM; in test [2] it was greater than 5 µM.

As for `Cc1cc(C)cc(COC(=O)[C@@H](N)Cc2c[nH]c3ccccc23)c1`, the IC50 in test [1] and in test [2] was greater than 5 µM each time.

`CC(C)(C)OC(=O)N[C@@H](Cc1c[nH]c2ccccc12)C(=O)OCc1ccccc1`: the IC50 in test [1] and in test [2] was greater than 5 µM throughout.

For `O=C(N[C@@H](Cc1c[nH]c2ccccc12)C(=O)OCc1cccc(C(F)(F)F)c1)c1ccccc1`, the IC50 in test [5] is 0.062 µM; in test [1] it was greater than 5 µM; in test [2], greater than 5 µM.

In the case of `Cc1cc(C)cc(COC(=O)[C@H](Cc2c[nH]c3ccccc23)N(C)C)c1`, the IC50 in test [1] and in test [2] was greater than 5 µM each time.

As for `COc1ccccc1COC(=O)[C@H](Cc1c[nH]c2ccccc12)NC(=O)c1ccccc1`, the IC50 was greater than 0.1 µM in test [5], greater than 5 µM in test [1] and greater than 5 µM in test [2].

Take `COc1cccc(COC(=O)[C@H](Cc2c[nH]c3ccccc23)NC(=O)c2ccccc2)c1`: the IC50 is 0.76 µM in test [5], greater than 5 µM in test [1] and greater than 5 µM in test [2].

With `Cc1cc(C)cc(COC(=O)[C@H](Cc2c[nH]c3ccccc23)NC(=O)OC(C)(C)C)c1`, the half-maximal inhibitory concentration (IC50) in test [1] and in test [2] was greater than 5 µM in each case.

As for `O=C(N[C@@H](Cc1c[nH]c2ccccc12)C(=O)OCc1ccccc1Cl)c1ccccc1`, the IC50 in test [1] and in test [2] was greater than 5 µM throughout.

Turning to `CC(=O)N[C@@H](Cc1ccccc1)C(=O)OCc1cc(C)cc(C)c1`, the half-maximal inhibitory concentration (IC50) was 0.433 µM in test [5], greater than 5 µM in test [1] and greater than 5 µM in test [2].

On to `COC(=O)N[C@@H](Cc1c[nH]c2ccccc12)C(=O)OCc1cc(C)cc(C)c1`, for which the figures for the IC50 in test [5], in test [1] and in test [2] were 0.087 µM, greater than 5 µM and greater than 5 µM, respectively.

`O=C(N[C@@H](Cc1c[nH]c2ccccc12)C(=O)OCc1cccc(Cl)c1)c1ccccc1`: the IC50 in test [5] is 1.05 µM; in test [1], greater than 5 µM; in test [2], greater than 5 µM.

Take `O=C(N[C@@H](Cc1c[nH]c2ccccc12)C(=O)OCc1ccc(C(F)(F)F)cc1)c1ccccc1`: the IC50 in test [5] is 2.15 µM; in test [1], greater than 5 µM; in test [2], greater than 5 µM.

With `CC(=O)N[C@@H](Cc1cccc2ccccc12)C(=O)OCc1cc(C)cc(C)c1`, the IC50 is 0.153 µM in test [5], greater than 5 µM in test [1] and greater than 5 µM in test [2].

With `CC(=O)N[C@@H](Cc1ccc2ccccc2c1)C(=O)OCc1cc(C)cc(C)c1`, the IC50 was 0.138 µM in test [5], greater than 5 µM in test [1] and greater than 5 µM in test [2].

Regarding `COc1ccccc1COC(=O)[C@H](Cc1c[nH]c2ccccc12)NC(=O)OC(C)(C)C`, the concentration for half-maximal inhibition (IC50) in test [1] and in test [2] was greater than 5 µM each time.

For the compound `Cc1cc(C)cc(COC(=O)C(Cc2c[nH]c3ccccc23)NC(=O)c2ccccc2)c1` (single isomer, unassigned), the IC50 in test [1] and in test [2] was greater than 5 µM throughout.
